Source: ChEMBL document CHEMBL4325893, “Synthesis and antibacterial profiles of targeted triclosan derivatives” (2019)
In brackets after ≈: the same amount, converted by molar mass.

Key:
[1] = system: Escherichia coli; assay: Antibacterial activity against Escherichia coli OCC 122 after 18 hrs; type: functional; details: OCC 122, 18 h
Method in brief: (§1)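 Broth microdilution in Nutrient Broth No. 2; stocks in ethanol diluted to 0.01–128 µg/ml (triclosan) or 0.25–256 µg/ml (glycosides). Overnight 37 °C NB2 cultures diluted 1 in 10^4 in saline and added to the dilutions. Incubation at 37 °C with agitation, OD read every 15 min; MIC is the lowest concentration preventing any OD rise after 18 h.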

[2] = Antibacterial activity against Salmonella enterica subspecies enterica serotype Pullorum OCC 273 after 18 hrs; type: functional, Salmonella enterica subsp. enterica serovar Pullorum; details: OCC 273, 18 h; method in brief: as §1
[3] = system: Bacillus cereus; assay: Antibacterial activity against Bacillus cereus ATCC 14579 after 18 hrs; type: functional; details: ATCC 14579, 18 h; method in brief: as §1
[4] = Antibacterial activity against Salmonella enterica subspecies enterica serotype Infantis OCC 2133 after 18 hrs; type: functional, Salmonella enterica subsp. enterica serovar Infantis; details: OCC 2133, 18 h; method in brief: as §1
[5] = system: Salmonella typhimurium; assay: Antibacterial activity against Salmonella enterica subspecies enterica serotype typhimurium ATCC 14028 after 18 hrs; type: functional, Salmonella enterica subsp. enterica serovar Typhimurium; details: ATCC 14028, 18 h; method in brief: as §1
[6] = Antibacterial activity against Salmonella enterica subspecies enterica serotype Poona NCTC 4840 after 18 hrs; type: functional, Salmonella enterica subsp. enterica serovar Poona; details: NCTC 4840, 18 h; method in brief: as §1
[7] = system: Enterococcus faecalis; assay: Antibacterial activity against Enterococcus faecalis ATCC 29212 after 18 hrs; type: functional; details: ATCC 29212, 18 h; method in brief: as §1
[8] = system: Bacillus subtilis; assay: Antibacterial activity against Bacillus subtilis NCTC 10073 after 18 hrs; type: functional; details: NCTC 10073, 18 h; method in brief: as §1
[9] = system: Citrobacter freundii; assay: Antibacterial activity against Citrobacter freundii 8090 after 18 hrs; type: functional; details: Citrobacter freundii, 8090, 18 h; method in brief: as §1
[10] = system: Staphylococcus aureus; assay: Antibacterial activity against Staphylococcus aureus ATCC 9144 after 18 hrs; type: functional; details: ATCC 9144, 18 h; method in brief: as §1
[11] = system: Klebsiella aerogenes; assay: Antibacterial activity against Enterobacter aerogenes ATCC 13048 after 18 hrs; type: functional; details: ATCC 13048, 18 h; method in brief: as §1
[12] = system: Streptococcus pyogenes; assay: Antibacterial activity against Streptococcus pyogenes ATCC 19615 after 18 hrs; type: functional; details: ATCC 19615, 18 h
Method in brief: (§2)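 Broth microdilution in Nutrient Broth No. 2. Ethanol stocks were diluted in broth to 0.01–128 µg/ml for triclosan and 0.25–256 µg/ml for glycosides. Overnight 37°C NB2 cultures were diluted 1 in 10^4 in saline and added to the wells. Plates were incubated at 37°C with OD read every 15 min after agitation. MIC was the lowest concentration giving no OD increase at 18 h.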

[13] = system: Streptococcus viridans; assay: Antibacterial activity against Streptococcus viridans OCC 234 after 18 hrs; type: functional; details: OCC 234, 18 h; method in brief: as §2
[14] = system: Cronobacter sakazakii; assay: Antibacterial activity against Cronobacter sakazakii 29544 after 18 hrs; type: functional; details: Cronobacter sakazakii, 29544, 18 h; method in brief: as §1
[15] = system: Enterococcus faecium; assay: Antibacterial activity against Enterococcus faecium ATCC 19434 after 18 hrs; type: functional; details: ATCC 19434, 18 h; method in brief: as §1
[16] = system: Staphylococcus aureus; assay: Antibacterial activity against Staphylococcus aureus NCTC 13758 after 18 hrs; type: functional; details: NCTC 13758, 18 h; method in brief: as §1
[17] = system: Streptococcus pneumoniae; assay: Antibacterial activity against Streptococcus pneumoniae 6305 after 18 hrs; type: functional; details: Streptococcus pneumoniae, 6305, 18 h; method in brief: as §2
[18] = system: Serratia marcescens; assay: Antibacterial activity against Serratia marcescens OCC 217 after 18 hrs; type: functional; details: OCC 217, 18 h; method in brief: as §1
[19] = system: Klebsiella aerogenes; assay: Antibacterial activity against Klebsiella aerogenes NCTC 8167 after 18 hrs; type: functional; details: NCTC 8167, 18 h; method in brief: as §1
[20] = system: Staphylococcus aureus; assay: Antibacterial activity against Staphylococcus aureus OCC 106 after 18 hrs; type: functional; details: OCC 106, 18 h; method in brief: as §1
[21] = system: Staphylococcus aureus; assay: Antibacterial activity against Staphylococcus aureus OCC 104 after 18 hrs; type: functional; details: OCC 104, 18 h; method in brief: as §1
[22] = system: Escherichia coli; assay: Antibacterial activity against Escherichia coli ATCC 11775 after 18 hrs; type: functional; method in brief: as §1
[23] = system: Aeromonas hydrophila; assay: Antibacterial activity against Aeromonas hydrophila OCC 778 after 18 hrs; type: functional; details: OCC 778, 18 h; method in brief: as §1
[24] = system: Proteus vulgaris; assay: Antibacterial activity against Proteus vulgaris OCC 195 after 18 hrs; type: functional; details: OCC 195, 18 h; method in brief: as §1
[25] = system: Escherichia coli; assay: Antibacterial activity against Escherichia coli ATCC 8739 after 18 hrs; type: functional; details: ATCC 8739, 18 h; method in brief: as §1
[26] = system: Escherichia coli; assay: Antibacterial activity against Escherichia coli 700728 after 18 hrs; type: functional; details: Escherichia coli, 700728, 18 h; method in brief: as §1
[27] = system: Staphylococcus epidermidis; assay: Antibacterial activity against Staphylococcus epidermidis ATCC 14990 after 18 hrs; type: functional; details: ATCC 14990, 18 h; method in brief: as §1
[28] = system: Enterococcus faecalis; assay: Antibacterial activity against Enterococcus faecalis ATCC 33186 after 18 hrs; type: functional; details: ATCC 33186, 18 h; method in brief: as §1
[29] = system: Escherichia coli; assay: Antibacterial activity against Escherichia coli ATCC 25922 after 18 hrs; type: functional; details: ATCC 25922, 18 h; method in brief: as §1

MIC [1]: 0.5 to 4 µg/mL (≈ 1.19 to 9.49 µM)
MIC [2]: 2 to 8 µg/mL (≈ 4.74 to 19 µM)
MIC [3]: 128 µg/mL (≈ 304 µM)
MIC [4]: 2 to 8 µg/mL (≈ 4.74 to 19 µM)
MIC [5]: 2 to 8 µg/mL (≈ 4.74 to 19 µM)
MIC [6]: 2 to 8 µg/mL (≈ 4.74 to 19 µM)
MIC [7]: 128 µg/mL (≈ 304 µM)
MIC [8]: 32 µg/mL (≈ 75.9 µM)
MIC [9]: 8 µg/mL (≈ 19 µM)
MIC [10]: 0.5 µg/mL (≈ 1.19 µM)
MIC [11]: 8 µg/mL (≈ 19 µM)
MIC [12]: 16 µg/mL (≈ 37.9 µM)
MIC [13]: 128 µg/mL (≈ 304 µM)
MIC [14]: 8 µg/mL (≈ 19 µM)
MIC [15]: 256 µg/mL (≈ 607 µM)
MIC [16]: 0.5 µg/mL (≈ 1.19 µM)
MIC [17]: 64 µg/mL (≈ 152 µM)
MIC [18]: > 256 µg/mL
MIC [19]: 4 µg/mL (≈ 9.49 µM)
MIC [20]: 0.5 µg/mL (≈ 1.19 µM)
MIC [21]: 0.5 µg/mL (≈ 1.19 µM)
MIC [22]: 0.5 to 4 µg/mL (≈ 1.19 to 9.49 µM)
MIC [23]: 128 µg/mL (≈ 304 µM)
MIC [24]: 16 µg/mL (≈ 37.9 µM)
MIC [25]: 0.5 to 4 µg/mL (≈ 1.19 to 9.49 µM)
MIC [26]: 0.5 to 4 µg/mL (≈ 1.19 to 9.49 µM)
MIC [27]: 0.5 µg/mL (≈ 1.19 µM)
MIC [28]: 128 µg/mL (≈ 304 µM)
MIC [29]: 0.5 to 4 µg/mL (≈ 1.19 to 9.49 µM)
SMILES: O[C@@H]1[C@@H](Oc2cc(Cl)ccc2Oc2ccc(Cl)cc2Cl)OC[C@@H](O)[C@H]1O
